The nature of series [1]: Metabolic stability in human liver microsomes assessed as compound remaining after 30 mins. It counts as ADME, Microsome. Conditions: read-out: Stability. Summed up: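 Pooled human liver microsomes, compound at 1 μM in 100 mM phosphate buffer pH 7.4. NADP+ regenerating system (1 mM NADP+, 5 mM isocitric acid, 1 U/mL isocitric dehydrogenase) with 1 mM MgCl2. Read-out is percent parent remaining after 30 min incubation.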

Series [2] in a line: Inhibition of chimeric mouse-human sEH assessed as 6,8-difluoro-4-methylumbelliferyl trans-2,3-epoxy-3-phenylpropylcarbonate hydrolysis preincubated for 10 mins before addition of substrate by fluorometric assay.
Series [3] relates to soluble epoxide hydrolase (Chlorocebus aethiops). The experiment in a line: Inhibition of native sEH in african green monkey COS7 cells assessed as 11,12-epoxyeicosatrienoic acid hydrolysis preincubated for 1 hr before substrate addition measured after 2 hrs by LC/MS/MS. The note with it: cos-7.

A word on the IC50: it is the concentration at which inhibition is half-maximal. Regarding `CC(=O)c1ccc(N2CCC(CC(=O)Nc3nc4cc(C)ccc4o3)CC2)cc1`, in series [1], the remaining at 0.5 h was 53%. The IC50 in series [2] amounted to 3.61 nM; in series [3], 5.76 nM.
As to `Cc1ccc2nc(NC(=O)CC3CCN(C(=O)OC(C)(C)C)CC3)oc2c1`, in series [2], the IC50 came out at 202 nM.
With `CC(C)(C)OC(=O)N1CCC(CC(=O)Nc2nc3cc(Cl)ccc3o2)CC1`, the remaining at 0.5 h in series [1] was determined as 43%. Besides, the values for the IC50 in series [2] and in series [3] were 6.92 nM and 1.54 nM, respectively.
The corresponding values for `CC(=O)c1ccc(N2CCC(CC(=O)Nc3nc4ccccc4o3)CC2)cc1` are 62%, 19.4 nM and 22 nM.
In the case of `CC(C)(C)OC(=O)N1CCC(CC(=O)Nc2nc3ccccc3o2)CC1`, the remaining at 0.5 h in series [1] is 83%. The IC50 in series [2] was 94.3 nM; in series [3], 10.3 nM.
Taken in the same sequence, the figures for `Cc1cc(C)c2oc(NC(=O)CC3CCN(C(=O)OC(C)(C)C)CC3)nc2c1` were 22%, 73 nM and 4.38 nM.
The corresponding values for `CC(=O)c1ccc(N2CCC(CC(=O)Nc3nc4cc(Cl)ccc4o3)CC2)cc1` are 45%, 3.58 nM and 4.68 nM.
Take `Cc1cccc2oc(NC(=O)CC3CCN(C(=O)OC(C)(C)C)CC3)nc12`: the IC50 in series [2] was found to be 272 nM.
On the same count and under the same terms, the result for `CC(=O)c1ccc(N2CCC(CC(=O)Nc3nc4ccc(C)cc4o3)CC2)cc1` reads 184 nM.
As to `Cc1ccc2oc(NC(=O)CC3CCN(C(=O)OC(C)(C)C)CC3)nc2c1`, the remaining at 0.5 h in series [1] was 6%. The results for the half-maximal inhibitory concentration (IC50) in series [2] and in series [3] were 11.4 nM and 0.486 nM, respectively.
For the compound `CC(=O)c1ccc(N2CCC(CC(=O)Nc3nc4c(C)cccc4o3)CC2)cc1`, in series [2], the IC50 is 109 nM.
Turning to `CC(=O)c1ccc(N2CCC(CC(=O)Nc3nc4cc(C)cc(C)c4o3)CC2)cc1`, the remaining at 0.5 h in series [1] turned out to be 22%. The IC50 was 46.5 nM in series [2] and 1.42 nM in series [3].

These data come from ChEMBL document CHEMBL1687902, “Discovery of potent inhibitors of soluble epoxide hydrolase by combinatorial library design and structure-based virtual screening” (J Med Chem, 2011).
